Our source for the Ki, Activity and inhibition values is ChEMBL document CHEMBL1134945, “Synthesis and structure-activity relationships of aminoalkylazetidines as ORL1 receptor ligands” (Bioorg Med Chem Lett, 2002).

Assay [1] addresses T1, Delta-type opioid receptor (Homo sapiens, UniProt P41143). Description: Binding affinity at human opioid receptor delta 1 was determined by using [3H]diprenorphine radioligand in CHO cell membranes at a concentration of 0.8 nM. Summed up:
(§1)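 Ki from competition binding with [3H]diprenorphine on membranes of CHO cells expressing the respective human opioid receptor; means of 2–3 independent determinations.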

Assay [2] has as its target T2, Nociceptin receptor (Homo sapiens, UniProt P41146). The assay is described as follows: Functional [35S]GTP-gamma-S, binding for human ORL1 receptor carried out in CHO cell membranes. The format is cell-based. The following applies: filed as agonist. Summed up: (§2)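 [35S]GTPγS binding on membranes of CHO cells expressing human ORL1, 1 h incubation before assay start. Agonist: raises [35S]GTPγS binding. Antagonist: no effect on basal binding but blocks the Nociceptin-induced rise.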
A general note: GTPγS resists hydrolysis and so accumulates on activated G proteins.

Another assay has as its target Mu-type opioid receptor (Homo sapiens, UniProt P35372). Description: Binding affinity at human opioid receptor mu 1 was determined by using [3H]diprenorphine radioligand in CHO cell membranes at a concentration of 0.12 nM. Summed up:
as §1

Assay [3] deals with T2, Nociceptin receptor. Description: Binding affinity at human ORL1 receptor was determined by using [125I]nociceptin radioligand in Chinese hamster ovary (CHO) cell membranes at a concentration of 23 pM. Summed up: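 Competition binding against [125I]Nociceptin on membranes of CHO cells expressing human ORL1; Ki derived; means of 2–3 independent determinations.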
Assay [4] addresses Kappa-type opioid receptor (Homo sapiens, UniProt P41145). The assay is described as follows: Binding affinity at human opioid receptor kappa 1 was determined by using [3H]diprenorphine radioligand in CHO cell membranes at a concentration of 0.31 nM. Summed up:
as §1

Assay [5] addresses T2, Nociceptin receptor. Description: Compound was evaluated for functional [35S]GTP-gamma-S, binding for human ORL1 receptor carried out in CHO cell membranes; Compound acts as Antagonist. The class given is cell-based. The note with it: filed as antagonist. Summed up:
as §2

The target in assay [6] is T1, Delta-type opioid receptor. The assay is described as follows: Binding affinity at human Opioid receptor delta 1 was determined by using [3H]diprenorphine radioligand in CHO cell membranes at a concentration of 0.8 nM. Summed up: as §1
For assay [7], the target named is T2, Nociceptin receptor. Description: Concentration of compound that inhibits the binding of human ORL1 receptor in CHO cell membranes in the presence of [125I]nociceptin radioligand at a concentration of 10 uM.
The target of assay [8] is T2, Nociceptin receptor. Description: Compound was evaluated for functional [35S]GTP-gamma-S, binding for human ORL1 receptor carried out in CHO cell membranes; Compound acts as Agonist. The format is cell-based. The following applies: filed as agonist. The gist of the method: as §2

Sequence of Kappa-type opioid receptor (P41145 whole entry): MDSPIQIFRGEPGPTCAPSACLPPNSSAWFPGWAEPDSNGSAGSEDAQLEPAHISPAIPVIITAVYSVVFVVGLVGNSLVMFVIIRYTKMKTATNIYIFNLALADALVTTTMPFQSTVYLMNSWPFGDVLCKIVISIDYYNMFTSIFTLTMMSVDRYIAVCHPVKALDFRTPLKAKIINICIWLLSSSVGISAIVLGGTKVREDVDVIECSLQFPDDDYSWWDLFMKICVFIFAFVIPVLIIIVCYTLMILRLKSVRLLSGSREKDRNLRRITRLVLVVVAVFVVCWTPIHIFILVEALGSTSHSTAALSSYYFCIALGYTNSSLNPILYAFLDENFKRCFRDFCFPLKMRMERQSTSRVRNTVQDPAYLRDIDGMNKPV
T2 sequence (P41146 whole entry): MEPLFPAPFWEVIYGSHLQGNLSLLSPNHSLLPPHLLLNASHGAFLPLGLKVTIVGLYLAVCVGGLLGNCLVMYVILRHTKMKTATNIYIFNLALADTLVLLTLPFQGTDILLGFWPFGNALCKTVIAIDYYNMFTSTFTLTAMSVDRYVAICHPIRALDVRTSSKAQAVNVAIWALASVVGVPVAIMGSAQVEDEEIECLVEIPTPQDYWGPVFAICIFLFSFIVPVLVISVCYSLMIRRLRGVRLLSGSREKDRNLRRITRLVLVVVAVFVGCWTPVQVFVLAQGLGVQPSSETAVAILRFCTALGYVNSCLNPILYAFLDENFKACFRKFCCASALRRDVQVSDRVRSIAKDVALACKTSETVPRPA
T1 sequence (P41143 whole entry): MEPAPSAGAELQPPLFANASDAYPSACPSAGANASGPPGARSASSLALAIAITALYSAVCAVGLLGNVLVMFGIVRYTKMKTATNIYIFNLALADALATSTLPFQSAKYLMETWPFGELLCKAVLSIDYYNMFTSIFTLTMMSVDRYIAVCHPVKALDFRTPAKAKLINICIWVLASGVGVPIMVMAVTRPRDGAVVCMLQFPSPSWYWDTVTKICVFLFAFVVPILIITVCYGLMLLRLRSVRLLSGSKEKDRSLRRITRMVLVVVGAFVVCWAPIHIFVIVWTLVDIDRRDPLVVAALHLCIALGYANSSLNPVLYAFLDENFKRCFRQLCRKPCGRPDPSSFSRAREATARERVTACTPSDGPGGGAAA
Sequence of Mu-type opioid receptor (P35372 whole entry): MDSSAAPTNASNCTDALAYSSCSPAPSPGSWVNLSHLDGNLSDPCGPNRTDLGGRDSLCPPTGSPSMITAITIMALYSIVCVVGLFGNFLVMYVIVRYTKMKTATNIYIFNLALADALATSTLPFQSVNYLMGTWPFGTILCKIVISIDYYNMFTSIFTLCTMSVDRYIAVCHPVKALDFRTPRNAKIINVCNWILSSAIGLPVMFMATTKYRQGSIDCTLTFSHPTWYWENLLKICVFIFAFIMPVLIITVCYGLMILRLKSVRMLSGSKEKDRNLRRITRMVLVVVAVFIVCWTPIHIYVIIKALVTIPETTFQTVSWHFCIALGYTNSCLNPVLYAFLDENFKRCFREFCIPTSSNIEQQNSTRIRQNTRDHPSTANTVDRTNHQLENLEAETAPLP

On to `CCCC(c1ccccc1)N1CC[C@H]1[C@H](N)c1cccc(Cl)c1` (stereo not given in full), for which the Ki – broadly, the dissociation constant of the complex between target and ligand, obtained from inhibition or displacement – in assay [1] was 16500 nM; on Mu-type opioid receptor, 6020 nM; at Nociceptin receptor [3], 79 nM; in assay [4] it was 7170 nM. In addition, the Activity entry on Nociceptin receptor [2] was “Agonist”.

Consider `CCC(c1ccccc1)N1CC[C@H]1[C@H](N)c1cccc(Cl)c1` (stereo not given in full), for which the Ki in [1] came to 22400 nM; at Mu-type opioid receptor, 7220 nM; at Nociceptin receptor [3] it was 94 nM; in assay [4], 7720 nM. On Nociceptin receptor [2], the Activity result is “Agonist”.

`Cc1ccc([C@H](N)[C@@H]2CCN2C(c2ccccc2)c2ccccc2)cc1F`: the Ki came to 634 nM in assay [1], 152 nM on Mu-type opioid receptor, 58 nM at Nociceptin receptor [3] and 150 nM in assay [4]. The Activity entry at Nociceptin receptor [2] is “Agonist”.

With `N[C@H](c1cccc(Cl)c1)[C@@H]1CCN1C(c1cccc(F)c1)c1cccc(F)c1`, the Ki amounted to 4790 nM in [1], 4320 nM on Mu-type opioid receptor, 64 nM on Nociceptin receptor [3] and 3530 nM in [4]. The Activity entry on Nociceptin receptor [2] is “Agonist”.

With `N[C@@H](c1cccc(C(F)(F)F)c1)[C@@H]1CCN1C(c1ccccc1)c1ccccc1` (stereo in doubt; (+\-)-1) [listing 1 of 2 here], at Nociceptin receptor [2], the Activity result is “Agonist”.

Turning to `N[C@@H](c1ccc(Cl)cc1)[C@@H]1CCN1C(c1ccccc1)c1ccccc1`, the Ki in assay [1] is 1440 nM; at Mu-type opioid receptor, 586 nM; at Nociceptin receptor [3], 152 nM; in assay [4], 607 nM. For the same molecule, at Nociceptin receptor [2], the Activity entry is “Agonist”.

On to `CCCCC(c1ccccc1)N1CC[C@H]1[C@H](N)c1cccc(Cl)c1` (stereo not given in full), for which the Ki in [1] worked out at 8050 nM; on Mu-type opioid receptor, 1810 nM; on Nociceptin receptor [3] it was 30 nM; in assay [4], 3430 nM. At Nociceptin receptor [2], the Activity result is “Agonist”.

As to `N[C@@H](c1cccc(C(F)(F)F)c1)[C@@H]1CCN1C(c1ccccc1)c1ccccc1` (stereo in doubt; (+)-1a) [listing 1 of 2 here], the Ki came out at 11000 nM in [1], 6090 nM at Mu-type opioid receptor, 236 nM on Nociceptin receptor [3] and 3570 nM in assay [4].

Turning to `CCCCC(c1cc(F)cc(F)c1)N1CC[C@H]1[C@@H](N)c1cccc(Cl)c1` (stereo not given in full), the Ki in assay [1] turned out to be 9370 nM; on Mu-type opioid receptor, 5550 nM; at Nociceptin receptor [3] it was 347 nM; in [4], 6490 nM.

`CCCCC(c1cccc(F)c1)N1CC[C@H]1[C@@H](N)c1cccc(Cl)c1` (stereo not given in full): the Ki in [1] is 12300 nM; on Mu-type opioid receptor, 4700 nM; on Nociceptin receptor [3], 680 nM; in assay [4], 4120 nM.

Regarding `N[C@@H](c1ccc(Oc2ccccc2)cc1)[C@@H]1CCN1C(c1ccccc1)c1ccccc1`, the Ki in assay [1] stood at 7720 nM; on Mu-type opioid receptor, 5400 nM; at Nociceptin receptor [3] it was 7220 nM; in [4], 2770 nM.

`CCCC(c1ccccc1)N1CC[C@H]1[C@@H](N)c1cccc(Cl)c1` (stereo not given in full): the Ki in [1] came out at 10100 nM; on Mu-type opioid receptor, 4130 nM; on Nociceptin receptor [3], 367 nM; in assay [4], 2940 nM.

On to `CCCCC(c1cccc(F)c1)N1CC[C@H]1[C@H](N)c1cccc(Cl)c1` (stereo not given in full), for which the Ki in assay [1] came out at 8710 nM; on Mu-type opioid receptor it was 1600 nM; at Nociceptin receptor [3] it was 26 nM; in assay [4] it was 2130 nM. The Activity result at Nociceptin receptor [2] is “Agonist”.

For the molecule `N[C@H](c1cccc(Cl)c1)[C@@H]1CCN1C(c1ccc(F)cc1)c1ccc(F)cc1`, the inhibition constant Ki in assay [1] was 7430 nM; at Mu-type opioid receptor, 2180 nM; at Nociceptin receptor [3] it was 684 nM; in assay [4], 2240 nM.

For `CCCCCC(c1ccccc1)N1CC[C@H]1[C@H](N)c1cccc(Cl)c1` (stereo not given in full), the Ki in [1] was 5960 nM; at Mu-type opioid receptor, 1940 nM; on Nociceptin receptor [3], 34 nM; in assay [4] it was 2990 nM.

`CCCCCCC(c1ccccc1)N1CC[C@H]1[C@H](N)c1cccc(Cl)c1` (stereo not given in full): the Ki on Mu-type opioid receptor was determined as 1490 nM; in assay [6] it was 3910 nM; at Nociceptin receptor [3], 185 nM; in [4], 2860 nM. The Activity entry on Nociceptin receptor [5] was “Antagonist”.

In the case of `Cc1ccc(C(c2ccc(C)cc2)N2CC[C@H]2[C@H](N)c2cccc(Cl)c2)cc1`, the Ki in [1] was found to be 5010 nM; on Mu-type opioid receptor, 801 nM; at Nociceptin receptor [3], 1140 nM; in assay [4], 1840 nM.

`N[C@@H](c1cccc(C(F)(F)F)c1)[C@@H]1CCN1C(c1ccccc1)c1ccccc1` (stereo in doubt; (+)-1a) [listing 2 of 2 here]: the Activity entry on Nociceptin receptor [2] is “Agonist”.

On to `N[C@@H](c1cc(F)cc(F)c1)[C@@H]1CCN1C(c1ccccc1)c1ccccc1`, for which the Ki in assay [1] turned out to be 9530 nM; on Mu-type opioid receptor, 4250 nM; at Nociceptin receptor [3] it was 105 nM; in assay [4] it was 4010 nM. In addition, at Nociceptin receptor [2], the Activity result is “Agonist”.

For `Cc1ccc([C@H](N)[C@@H]2CCN2C(c2ccccc2)c2ccccc2)cc1`, the Ki in [1] amounted to 1860 nM; on Mu-type opioid receptor, 488 nM; at Nociceptin receptor [3] it was 94 nM; in assay [4], 660 nM.

For `CC(c1ccccc1)N1CC[C@H]1[C@@H](N)c1cccc(Cl)c1` (stereo not given in full), the Ki in [1] turned out to be 39100 nM; on Mu-type opioid receptor, 10600 nM; on Nociceptin receptor [3] it was 1060 nM; in assay [4], 4100 nM.

On to `CCCCCCC(c1ccccc1)N1CC[C@H]1[C@@H](N)c1cccc(Cl)c1` (stereo not given in full), for which the Ki stood at 4980 nM in assay [1], 1590 nM at Mu-type opioid receptor, 1020 nM at Nociceptin receptor [3] and 1940 nM in assay [4].

For `N[C@H](c1cccc(C(F)(F)F)c1)[C@H]1CCN1C(c1ccccc1)c1ccccc1`, the Ki was 3310 nM in [1], 516 nM at Mu-type opioid receptor, 14 nM on Nociceptin receptor [3] and 641 nM in assay [4]. On Nociceptin receptor [2], the Activity result was “Agonist”.

Take `N[C@@H](c1cccc(C(F)(F)F)c1)[C@@H]1CCN1C(c1ccccc1)c1ccccc1` (stereo in doubt; (+\-)-1) [listing 2 of 2 here]: the Ki amounted to 6090 nM in [1], 1970 nM on Mu-type opioid receptor, 31 nM on Nociceptin receptor [3] and 1630 nM in assay [4].

As to `N[C@H](c1cccc(Cl)c1)[C@@H]1CCN1C(c1cccc(Cl)c1)c1cccc(Cl)c1`, the Ki in assay [1] was determined as 2710 nM; on Mu-type opioid receptor, 7160 nM; at Nociceptin receptor [3], 420 nM; in [4] it was 6040 nM. Besides, the Activity result on Nociceptin receptor [2] is “Agonist”.

For the molecule `CCCCC(c1ccccc1)N1CC[C@H]1[C@@H](N)c1cccc(Cl)c1` (stereo not given in full), the Ki amounted to 8820 nM in assay [1], 2250 nM on Mu-type opioid receptor, 745 nM at Nociceptin receptor [3] and 3680 nM in assay [4].

With `COc1ccc([C@H](N)[C@@H]2CCN2C(c2ccccc2)c2ccccc2)cc1`, the Ki turned out to be 2920 nM in assay [1], 865 nM on Mu-type opioid receptor, 198 nM at Nociceptin receptor [3] and 1340 nM in assay [4].

Take `Cc1cccc([C@H](N)[C@@H]2CCN2C(c2ccccc2)c2ccccc2)c1`: the inhibition (in general, the share of the control response that was lost under treatment) on Nociceptin receptor [7] stood at 3%.

Molecule `N[C@H](c1cccc(Cl)c1)[C@@H]1CCN1C(c1cccc(C(F)(F)F)c1)c1cccc(C(F)(F)F)c1` showed a Ki on Nociceptin receptor [3] of 2590 nM.

In the case of `CCCCC(CCCC)N1CC[C@H]1[C@@H](N)c1cccc(Cl)c1`, the Ki was 31800 nM in assay [1], 9670 nM at Mu-type opioid receptor, 1340 nM at Nociceptin receptor [3] and 4260 nM in [4].

For the molecule `N[C@H](c1cccc(Cl)c1)[C@@H]1CCN1C(c1ccc(Br)cc1)c1ccc(Br)cc1`, the Ki is 4990 nM in assay [1], 2500 nM at Mu-type opioid receptor, 2530 nM on Nociceptin receptor [3] and 1480 nM in assay [4].

`CCCCC(c1cc(F)cc(F)c1)N1CC[C@H]1[C@H](N)c1cccc(Cl)c1` (stereo not given in full): the Ki in assay [1] is 11200 nM; on Mu-type opioid receptor, 3980 nM; on Nociceptin receptor [3], 49 nM; in assay [4] it was 4220 nM. Besides, at Nociceptin receptor [8], the Activity result was “Agonist”.

As for `CCC(c1ccccc1)N1CC[C@H]1[C@@H](N)c1cccc(Cl)c1` (stereo not given in full), the Ki in assay [1] is 22400 nM; on Mu-type opioid receptor it was 8070 nM; at Nociceptin receptor [3], 570 nM; in assay [4], 13100 nM.

Consider `N[C@H](c1cccc(Cl)c1)[C@@H]1CCN1C(c1ccc(Cl)cc1)c1ccc(Cl)cc1`, for which the Ki in [1] amounted to 5010 nM; on Mu-type opioid receptor, 3450 nM; on Nociceptin receptor [3], 3220 nM; in [4], 3250 nM.

Take `COc1cccc([C@H](N)[C@@H]2CCN2C(c2ccccc2)c2ccccc2)c1`: on Nociceptin receptor [7], the inhibition was determined as 45%.

Regarding `N[C@@H](c1cccc(F)c1)[C@@H]1CCN1C(c1ccccc1)c1ccccc1`, the Ki was determined as 2920 nM in assay [1], 1770 nM on Mu-type opioid receptor, 191 nM on Nociceptin receptor [3] and 997 nM in assay [4]. Moreover, the Activity result on Nociceptin receptor [2] was “Agonist”.

For the molecule `N[C@@H](c1cccc(Cl)c1)[C@@H]1CCN1C(c1ccccc1)c1ccccc1`, the Ki was 8340 nM in assay [1], 1650 nM at Mu-type opioid receptor, 37 nM at Nociceptin receptor [3] and 1230 nM in assay [4].

With `CCCCCC(c1ccccc1)N1CC[C@H]1[C@@H](N)c1cccc(Cl)c1` (stereo not given in full), the Ki in assay [1] was 7580 nM; on Mu-type opioid receptor, 2150 nM; on Nociceptin receptor [3] it was 772 nM; in [4], 3910 nM.
